Substitutions are numbered along the chain they refer to. Like-named read-outs stand apart in the source and are kept apart here.

These results are taken from article PMC2231817 (The Journal of General Physiology, 2000).

The conditions of series [1]: ref Marsh and Phil 1990; cited from earlier work.
Series [2] concerns rod and olfactory CNG channels. The series can be described thus: Comparison of DAG analogues on cloned CNG channels. It counts as biochemical. The following applies: data not shown.
Series [3] deals with T1, bovine rod CNG channel (CNG1, α homomultimer) (Bos taurus, UniProt Q00194).
T1 sequence (Q00194 1-690): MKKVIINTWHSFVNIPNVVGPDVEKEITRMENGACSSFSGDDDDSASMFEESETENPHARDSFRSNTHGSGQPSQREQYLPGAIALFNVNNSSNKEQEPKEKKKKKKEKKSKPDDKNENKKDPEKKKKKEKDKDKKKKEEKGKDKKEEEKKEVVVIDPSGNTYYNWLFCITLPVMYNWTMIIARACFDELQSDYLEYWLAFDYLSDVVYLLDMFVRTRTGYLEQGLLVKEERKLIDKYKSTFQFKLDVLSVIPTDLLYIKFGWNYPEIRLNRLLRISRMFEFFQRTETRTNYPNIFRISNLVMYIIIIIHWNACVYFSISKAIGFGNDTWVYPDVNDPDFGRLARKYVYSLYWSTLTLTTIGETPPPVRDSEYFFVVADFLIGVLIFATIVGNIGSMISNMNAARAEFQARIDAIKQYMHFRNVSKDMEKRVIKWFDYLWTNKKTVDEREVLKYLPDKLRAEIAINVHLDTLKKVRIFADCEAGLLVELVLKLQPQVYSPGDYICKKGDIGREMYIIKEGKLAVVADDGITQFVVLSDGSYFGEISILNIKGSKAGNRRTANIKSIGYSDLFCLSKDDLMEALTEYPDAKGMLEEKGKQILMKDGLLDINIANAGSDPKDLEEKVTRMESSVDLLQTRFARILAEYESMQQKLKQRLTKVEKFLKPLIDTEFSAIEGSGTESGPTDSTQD
It counts as biochemical.

For series [4], the target named is T2, rat olfactory CNG channel (CNG2, α homomultimer) (Rattus norvegicus, UniProt Q00195).
T2 sequence (Q00195 1-664): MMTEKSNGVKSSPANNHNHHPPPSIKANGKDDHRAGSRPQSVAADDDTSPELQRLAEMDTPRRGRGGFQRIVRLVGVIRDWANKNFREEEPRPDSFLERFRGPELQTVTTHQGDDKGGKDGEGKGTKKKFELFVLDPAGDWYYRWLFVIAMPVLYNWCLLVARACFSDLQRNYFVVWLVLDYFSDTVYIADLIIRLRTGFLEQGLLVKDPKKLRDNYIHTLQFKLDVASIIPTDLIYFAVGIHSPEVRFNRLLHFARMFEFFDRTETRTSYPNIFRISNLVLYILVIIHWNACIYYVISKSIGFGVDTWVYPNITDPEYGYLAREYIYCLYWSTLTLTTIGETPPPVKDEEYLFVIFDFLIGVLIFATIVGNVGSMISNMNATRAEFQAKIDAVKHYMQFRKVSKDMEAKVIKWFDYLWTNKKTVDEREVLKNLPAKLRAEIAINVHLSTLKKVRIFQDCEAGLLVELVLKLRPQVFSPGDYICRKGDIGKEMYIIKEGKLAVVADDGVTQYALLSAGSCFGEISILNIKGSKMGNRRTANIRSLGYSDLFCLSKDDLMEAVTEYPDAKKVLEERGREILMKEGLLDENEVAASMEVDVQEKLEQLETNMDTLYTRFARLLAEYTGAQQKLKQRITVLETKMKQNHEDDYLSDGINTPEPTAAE
The format is biochemical.

Series [5] addresses T3, CHM 11 rod/olfactory chimeric CNG channel (Bos taurus / Rattus norvegicus, UniProt Q00194+Q00195).
T3 sequence (Q00194 1-690): T1 sequence (Q00194 1-690)
T3 sequence (Q00195 1-664): T2 sequence (Q00195 1-664)
The series can be described thus: DAG dose-response on chimera CHM11, inside-out patches from Xenopus oocytes. The format is biochemical, bovine/rat. Conditions: saturating 2 mM cGMP, five patches. The procedure, abridged: (§1)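 Chimera cRNA injected into Xenopus oocytes, held at 15°C overnight then 18°C for 1–10 d; vitelline membrane removed. […] 1,2-DiC8 from DMSO stock added stepwise to bath (0.05–48 μM; DMSO <1.2%). Leak-subtracted currents; Hill fit to averaged data, scaled to maximal inhibition.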

Series [6] deals with T4, CHM 13 rod/olfactory chimeric CNG channel (Bos taurus / Rattus norvegicus, UniProt Q00194+Q00195).
T4 sequence (Q00194 1-690): T1 sequence (Q00194 1-690)
T4 sequence (Q00195 1-664): T2 sequence (Q00195 1-664)
The series can be described thus: DAG dose-response on chimera CHM13, inside-out patches from Xenopus oocytes. It counts as biochemical, bovine/rat. The following applies: saturating 2 mM cGMP, six patches. The procedure, abridged:
as §1

In series [7] the target is T5, CHM 3 rod/olfactory chimeric CNG channel (Bos taurus / Rattus norvegicus, UniProt Q00194+Q00195).
T5 sequence (Q00194 with tags, fused parts or gaps): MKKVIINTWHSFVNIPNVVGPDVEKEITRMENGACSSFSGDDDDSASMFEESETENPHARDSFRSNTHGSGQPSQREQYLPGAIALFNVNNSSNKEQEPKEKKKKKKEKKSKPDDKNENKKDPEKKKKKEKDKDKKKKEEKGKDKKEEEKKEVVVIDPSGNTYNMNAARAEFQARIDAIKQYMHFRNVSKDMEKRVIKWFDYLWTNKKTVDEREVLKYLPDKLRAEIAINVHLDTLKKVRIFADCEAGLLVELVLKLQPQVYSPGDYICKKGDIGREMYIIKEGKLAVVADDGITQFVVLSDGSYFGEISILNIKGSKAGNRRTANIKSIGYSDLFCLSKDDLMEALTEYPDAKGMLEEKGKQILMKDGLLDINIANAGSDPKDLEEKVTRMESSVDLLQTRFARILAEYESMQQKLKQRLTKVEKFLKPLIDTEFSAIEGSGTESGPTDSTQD
T5 sequence (Q00195 147-381): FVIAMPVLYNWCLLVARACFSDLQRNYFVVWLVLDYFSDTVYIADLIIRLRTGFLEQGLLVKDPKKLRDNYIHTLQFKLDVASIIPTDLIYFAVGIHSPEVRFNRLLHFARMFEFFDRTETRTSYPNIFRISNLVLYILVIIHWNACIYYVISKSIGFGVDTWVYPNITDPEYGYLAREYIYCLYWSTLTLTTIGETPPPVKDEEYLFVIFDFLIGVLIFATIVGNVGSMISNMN
In words: DAG dose-response on chimera CHM3, inside-out patches from Xenopus oocytes. The format is biochemical, bovine/rat. Conditions: saturating 2 mM cGMP, 4 patches. The procedure, abridged: as §1

Series [8] concerns the target T6, mutant rod CNG channel H468Q (H468Q and A483V), α homomultimer (Bos taurus, UniProt Q00194, A483V/H468Q).
T6 sequence (Q00194 1-690 H468Q/A483V): T1 sequence (Q00194 1-690) with H468Q, A483V
The format is biochemical, bovine.

The target of series [9] is T7, mouse olfactory CNG channel (Mus musculus, UniProt Q62398).
T7 sequence (Q62398 1-664): T2 sequence (Q00195 1-664) with P50S, Q69R, V77I, D115G, G118D, V297A, D611E, T661A, A662V
In words: Single-channel recording of olfactory channel with DAG. It counts as biochemical. Conditions: +80 mV, saturating cGMP, with and without DAG. The procedure, abridged: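 Three to five continuous 1-s records per condition, filtered at 5 kHz and sampled at 25 kHz. Amplitude histograms from full records were fit with Gaussians to obtain mean single-channel current.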

Series [10] deals with CNG channels. Conditions: ref Fodor et al. 1997; cited from earlier work.

`CCCCCCCC(=O)OC[C@H](COP(=O)([O-])OCC[N+](C)(C)C)OC(=O)CCCCCCC` [1,2-dioctanoyl phosphatidylcholine]: the critical micelle concentration in [1] was 270 µM.
As for `CCCCCCCC(=O)OCC(O)COC(=O)CCCCCCC` [1,3-DiC8], the “effectiveness of inhibition relative to 1,2-DiC8” value in [2] is on record as “just as effective as 1,2-DiC8”.
By IC50 is commonly meant the midpoint of a concentration-inhibition curve. Regarding `CCCCCCCC(=O)OC[C@H](CO)OC(=O)CCCCCCC` [DAG, 1,2-dioctanoyl-sn-glycerol], the results for the “factor of increase of cGMP K1/2” value in [3] (0.5 μM DAG) and in series [4] (0.5 μM DAG) were 3.2 and 2.2, respectively. The “reduction in the maximal current with DAG” value in series [3] (0.5 μM DAG, cGMP dose-response) is on record as 29%; in series [4] (0.5 μM DAG, cGMP dose-response), 3%. The IC50 in series [3] (IC50 for DAG inhibition, saturating 2 mM cGMP, 11 patches) was 830 nM; in series [8], 330 nM. Besides, the “Hill coefficient n of DAG inhibition” value amounted to 1.3 in series [3] (low cGMP (~30 μM), single patch); 1.7 in series [3] (saturating 2 mM cGMP); 1.4 in [4] (low cGMP (1.5 μM), single patch); 1.4 in [4] (saturating 100 μM cGMP); 1.6 in [5]; 2.8 in series [6]. Besides, the “Hill coefficient n of DAG inhibition” value in series [7] amounted to 1.6. Also, the “DAG concentration completely suppressing cGMP-activated currents” value in series [3] (saturating 2 mM cGMP) is about 3 µM. Also, the “INmax (maximal inhibition by DAG)” value in series [3] (saturating 2 mM cGMP) was 100%; in series [4] (saturating 100 μM cGMP), 31%. Also, in series [4] (0.5 μM DAG, saturating 100 μM cGMP), the “inhibition of cGMP-activated current by DAG” value is reported as “small effect”. Moreover, the “suppression of cGMP-activated currents at high DAG” value in series [4] (saturating (100 μM) cGMP, DAG as high as 12 μM) is given as “only partial suppression”. Also, in series [4] (saturating cGMP, rod vs olfactory), the “difference between DAG IC50 of rod and olfactory channel” value is “approximately a fourfold difference”. Besides, the “single-channel amplitude with DAG” value is recorded as 2.1 pA in series [8] (+80 mV, saturating cGMP, with and without 0.25 μM DAG, patch with two channels); 3.2 pA in series [9]. In addition, the “extent of inhibition by DAG” value in series [8] (saturating cGMP) was “fully inhibited”.
Take `Nc1nc2c(ncn2[C@@H]2O[C@@H]3COP(=O)(O)O[C@H]3[C@H]2O)c(=O)[nH]1` [cGMP]: in [4] (read-out: K1/2 for activation by cGMP, with 0.5 μM DAG, +100 mV, single patch), the EC50 was found to be 4 µM. Besides, the “Hill coefficient n of cGMP activation” value in series [4] (with 0.5 μM DAG) and in [4] (without DAG) was 2.8 throughout.
Turning to `CCCCNc1ccc(C(=O)OCCN(C)C)cc1` [tetracaine], the “Hill coefficient of inhibition” value in [10] is listed as about 1.
